# Experimental data: PMC10925177 (bioRxiv, 2024)
# Columns and labels:
# [1] = biological target: T1, GLP (Homo sapiens, UniProt Q9H9B1); assay: Western blot of GLP protein levels in cancer cells; assay type: cell-based; settings: 24 h, WB
# T1 sequence (Q9H9B1 1-1298): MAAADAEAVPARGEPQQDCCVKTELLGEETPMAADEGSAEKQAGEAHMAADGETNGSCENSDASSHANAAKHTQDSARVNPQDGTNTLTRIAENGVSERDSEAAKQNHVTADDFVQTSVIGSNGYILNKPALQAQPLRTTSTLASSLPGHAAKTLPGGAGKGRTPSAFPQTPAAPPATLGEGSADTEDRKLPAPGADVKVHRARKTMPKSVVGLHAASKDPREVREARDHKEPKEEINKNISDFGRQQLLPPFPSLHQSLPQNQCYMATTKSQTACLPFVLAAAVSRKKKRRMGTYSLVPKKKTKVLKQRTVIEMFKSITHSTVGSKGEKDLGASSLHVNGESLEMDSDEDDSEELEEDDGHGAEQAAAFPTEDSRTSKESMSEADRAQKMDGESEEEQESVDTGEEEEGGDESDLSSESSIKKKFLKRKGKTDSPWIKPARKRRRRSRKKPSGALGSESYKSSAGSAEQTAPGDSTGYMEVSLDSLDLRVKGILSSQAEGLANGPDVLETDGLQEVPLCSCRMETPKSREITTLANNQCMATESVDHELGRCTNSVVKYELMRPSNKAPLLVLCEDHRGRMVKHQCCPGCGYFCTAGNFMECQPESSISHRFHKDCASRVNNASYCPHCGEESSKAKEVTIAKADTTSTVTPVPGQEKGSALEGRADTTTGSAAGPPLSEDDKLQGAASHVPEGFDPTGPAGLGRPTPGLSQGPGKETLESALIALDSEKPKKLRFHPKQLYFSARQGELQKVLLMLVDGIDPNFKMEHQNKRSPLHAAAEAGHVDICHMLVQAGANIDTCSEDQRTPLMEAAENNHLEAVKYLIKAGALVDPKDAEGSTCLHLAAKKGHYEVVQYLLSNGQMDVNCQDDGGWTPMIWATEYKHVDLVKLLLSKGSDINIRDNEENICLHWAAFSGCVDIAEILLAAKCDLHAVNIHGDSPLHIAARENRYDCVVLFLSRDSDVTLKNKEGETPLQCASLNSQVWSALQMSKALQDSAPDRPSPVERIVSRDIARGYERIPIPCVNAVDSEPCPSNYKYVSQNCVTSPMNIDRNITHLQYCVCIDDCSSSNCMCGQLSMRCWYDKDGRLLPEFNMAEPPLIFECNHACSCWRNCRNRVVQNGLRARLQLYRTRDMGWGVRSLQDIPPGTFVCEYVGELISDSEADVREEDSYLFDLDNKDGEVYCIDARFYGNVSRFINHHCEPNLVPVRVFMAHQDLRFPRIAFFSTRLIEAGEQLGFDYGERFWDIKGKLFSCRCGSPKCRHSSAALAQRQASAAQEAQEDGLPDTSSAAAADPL
# Procedure, shortened: (§1)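 Cells (22Rv1, K562, H1299) were treated for 24 h at the indicated concentrations; 22Rv1 time courses were run at 3 μM. Cells were lysed in RIPA with protease inhibitors, and 10–30 μg of protein was resolved by SDS-PAGE and transferred to PVDF. Blots were probed overnight at 4 °C, with vinculin/β-actin as loading controls. Band intensity was normalised to DMSO, with n = 2 independent experiments (mean ± SD).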
# [2] = biological target: T1, GLP; assay: GLP radioactive methyltransferase assay; assay type: biochemical; settings: indicated concentrations, duplicate (Figure 4C)
# Procedure, shortened: (§2)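 Enzyme activity was measured with a radioisotope-based MT HotSpot methyltransferase assay run by a contract laboratory. Test compounds were run at the indicated concentrations, in duplicate. Data are mean ± SD of the two duplicate experiments.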
# [3] = test system: G9a mRNA; assay: RT-qPCR of G9a mRNA in H1299 cells; assay type: cell-based; settings: 3 μM, 24 h, normalized to DMSO
# Procedure, shortened: (§3)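 H1299 cells were treated with DMSO or test compound at 3 μM for 24 h. Total RNA was extracted and reverse-transcribed to cDNA. qPCR used gene-specific primers for G9a and GLP, and a GAPDH primer set was included.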
# [4] = biological target: T2, G9a (Homo sapiens, UniProt Q96KQ7); assay: Western blot of G9a protein levels in cancer cells; assay type: cell-based; settings: 24 h, WB
# T2 sequence (Q96KQ7 1-1210): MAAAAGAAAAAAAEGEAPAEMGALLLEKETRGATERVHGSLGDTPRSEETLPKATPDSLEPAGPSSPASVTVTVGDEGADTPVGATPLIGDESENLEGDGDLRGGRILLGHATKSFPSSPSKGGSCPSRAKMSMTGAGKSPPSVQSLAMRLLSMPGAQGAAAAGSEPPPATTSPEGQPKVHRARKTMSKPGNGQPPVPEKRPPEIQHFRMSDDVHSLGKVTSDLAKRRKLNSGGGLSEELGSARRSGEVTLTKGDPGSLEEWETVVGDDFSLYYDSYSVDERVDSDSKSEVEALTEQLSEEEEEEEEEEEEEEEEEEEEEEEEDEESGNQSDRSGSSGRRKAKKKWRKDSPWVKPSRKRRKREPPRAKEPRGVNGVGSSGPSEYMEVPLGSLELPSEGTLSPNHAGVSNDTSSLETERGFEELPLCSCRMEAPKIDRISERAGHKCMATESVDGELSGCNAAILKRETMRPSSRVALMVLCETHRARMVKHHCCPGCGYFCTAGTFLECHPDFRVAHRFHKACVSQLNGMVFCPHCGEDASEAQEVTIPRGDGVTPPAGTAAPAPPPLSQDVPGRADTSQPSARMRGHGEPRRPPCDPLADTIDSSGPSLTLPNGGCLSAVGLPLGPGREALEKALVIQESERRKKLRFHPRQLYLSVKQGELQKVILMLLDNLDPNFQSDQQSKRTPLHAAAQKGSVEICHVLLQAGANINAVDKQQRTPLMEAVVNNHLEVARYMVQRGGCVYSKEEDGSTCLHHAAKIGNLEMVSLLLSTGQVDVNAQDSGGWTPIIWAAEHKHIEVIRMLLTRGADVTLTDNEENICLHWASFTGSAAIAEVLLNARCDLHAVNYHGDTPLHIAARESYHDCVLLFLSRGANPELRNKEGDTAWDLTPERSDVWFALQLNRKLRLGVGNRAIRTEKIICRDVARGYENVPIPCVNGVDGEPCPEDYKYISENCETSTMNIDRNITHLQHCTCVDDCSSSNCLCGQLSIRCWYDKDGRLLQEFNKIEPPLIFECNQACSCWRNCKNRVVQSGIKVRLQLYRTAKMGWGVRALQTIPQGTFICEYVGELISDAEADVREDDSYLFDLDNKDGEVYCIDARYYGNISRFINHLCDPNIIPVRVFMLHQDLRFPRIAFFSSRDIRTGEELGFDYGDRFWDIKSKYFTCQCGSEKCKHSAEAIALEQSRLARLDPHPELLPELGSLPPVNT
# Procedure, shortened: as §1
# [5] = test system: GLP mRNA; assay: RT-qPCR of GLP mRNA in H1299 cells; assay type: cell-based; settings: 3 μM, 24 h, normalized to DMSO
# Procedure, shortened: as §3
# [6] = test system: K562 cells; assay: Cell viability assay; assay type: cell-based; settings: 7 days treatment, WST-8 (CCK-8)
# Procedure, shortened: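 K562 cells were grown at 37 °C in 5% CO2 and exposed to serial dilutions of the test compound for 7 days. Viability was read with CCK-8 (WST-8) as absorbance at 450 nm, with 690 nm as reference. IC50 came from curve fitting. Values are mean ± SD from four independent biological experiments.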
# [7] = biological target: T2, G9a; assay: G9a radioactive methyltransferase assay; assay type: biochemical; settings: indicated concentrations, duplicate (Figure 4B)
# Procedure, shortened: as §2
SMILES,inhibition of GLP enzymatic activity [2],inhibition of G9a enzymatic activity [7],"GLP degradation, in words ([1]; 22Rv1 cells, 0.3 or 3 μM)","G9a degradation, in words ([4]; 22Rv1 cells, 0.3 or 3 μM)",other results
"COc1cc2c(NC3CCN(C(C)C)CC3)nc(N3CCC(F)(F)CC3)nc2cc1OCCCN1CCCC1 [UNC0642, reference compound]",similarly inhibited,similarly inhibited,,,"GLP degradation, in words ([1]; K562 cells, 3 μM): did not degrade; mRNA levels of G9a [3]: did not significantly alter; G9a degradation, in words ([4]; K562 cells, 3 μM): did not degrade; mRNA levels of GLP [5]: did not significantly alter; GI50 of cell growth inhibition (IC50 in the figure) [6]: unable to suppress cell proliferation"
"COc1cc2c(NC3CCN(CCCC(=O)NCCOCCOCCOCCC(=O)N[C@H](C(=O)N4C[C@H](O)C[C@H]4C(=O)NCc4ccc(-c5scnc5C)cc4)C(C)(C)C)CC3)nc(N3CCC(F)(F)CC3)nc2cc1OCCCN1CCCC1 [Compound 13, (2S,4R)-1-((S)-2-(tert-butyl)-20-(4-((2-(4,4-difluoropiperidin-1-yl)-6-methoxy-7-(3-(pyrrolidin-1-yl)propoxy)quinazolin-4-yl)amino)piperidin-1-yl)-4,17-dioxo-7,10,13-trioxa-3,16-diazaicosanoyl)-4-hydroxy-N-(4-(4-methylthiazol-5-yl)benzyl)pyrrolidine-2-carboxamide]",,,little or no degradation,little or no degradation,
"COc1cc2c(NC3CCN(CCCC(=O)NCCCCCCCCCCCC(=O)N[C@H](C(=O)N4C[C@@H](O)C[C@@H]4C(=O)NCc4ccc(-c5scnc5C)cc4)C(C)(C)C)CC3)nc(N3CCC(F)(F)CC3)nc2cc1OCCCN1CCCC1 [Compound 14, (2R,4S)-1-((S)-2-(12-(4-(4-((2-(4,4-difluoropiperidin-1-yl)-6-methoxy-7-(3-(pyrrolidin-1-yl)propoxy)quinazolin-4-yl)amino)piperidin-1-yl)butanamido)dodecanamido)-3,3-dimethylbutanoyl)-4-hydroxy-N-(4-(4-methylthiazol-5-yl)benzyl)pyrrolidine-2-carboxamide]",similarly inhibited,similarly inhibited,,,
"COc1cc2c(NC3CCN(CCCC(=O)NCCC(=O)N[C@H](C(=O)N4C[C@H](O)C[C@H]4C(=O)NCc4ccc(-c5scnc5C)cc4)C(C)(C)C)CC3)nc(N3CCC(F)(F)CC3)nc2cc1OCCCN1CCCC1 [Compound 1, (2S,4R)-1-((S)-2-(3-(4-(4-((2-(4,4-difluoropiperidin-1-yl)-6-methoxy-7-(3-(pyrrolidin-1-yl)propoxy)quinazolin-4-yl)amino)piperidin-1-yl)butanamido)propanamido)-3,3-dimethylbutanoyl)-4-hydroxy-N-(4-(4-methylthiazol-5-yl)benzyl)pyrrolidine-2-carboxamide]",,,moderate,moderate,
"COc1cc2c(NC3CCN(CCCC(=O)NCCOCCC(=O)N[C@H](C(=O)N4C[C@H](O)C[C@H]4C(=O)NCc4ccc(-c5scnc5C)cc4)C(C)(C)C)CC3)nc(N3CCC(F)(F)CC3)nc2cc1OCCCN1CCCC1 [Compound 11, (2S,4R)-1-((S)-2-(3-(2-(4-(4-((2-(4,4-difluoropiperidin-1-yl)-6-methoxy-7-(3-(pyrrolidin-1-yl)propoxy)quinazolin-4-yl)amino)piperidin-1-yl)butanamido)ethoxy)propanamido)-3,3-dimethylbutanoyl)-4-hydroxy-N-(4-(4-methylthiazol-5-yl)benzyl)pyrrolidine-2-carboxamide]",,,,did not degrade,
"COc1cc2c(NC3CCN(CCCC(=O)NCCOCCOCCC(=O)N[C@H](C(=O)N4C[C@H](O)C[C@H]4C(=O)NCc4ccc(-c5scnc5C)cc4)C(C)(C)C)CC3)nc(N3CCC(F)(F)CC3)nc2cc1OCCCN1CCCC1 [Compound 12, (2S,4R)-1-((S)-2-(tert-butyl)-17-(4-((2-(4,4-difluoropiperidin-1-yl)-6-methoxy-7-(3-(pyrrolidin-1-yl)propoxy)quinazolin-4-yl)amino)piperidin-1-yl)-4,14-dioxo-7,10-dioxa-3,13-diazaheptadecanoyl)-4-hydroxy-N-(4-(4-methylthiazol-5-yl)benzyl)pyrrolidine-2-carboxamide]",,,little or no degradation,little or no degradation,
